Calls of active or inactive are those of the source. The rule behind the calls is not given here.
Columns and labels:
A549 [1] = test: Up regulation of p53 expression in human A549 cells at 3 to 12 uM after 24 hrs by Western blot analysis; type: functional, cell-based
Method in brief: (§1)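 A549 cells (3 × 10^5 per dish) were treated for 24 h and lysed in RIPA buffer; protein was measured by BCA. Lysates were run on 12% SDS-PAGE and blotted to nitrocellulose. Blots were blocked in 5% non-fat milk for 2 h at room temperature, then incubated with primary antibodies in TBST overnight at 4 °C. ECL detection was used, with bands normalized to β-actin (mean ± SD, three experiments).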

A549 [2] = test: Induction of reactive oxygen species generation in human A549 cells by MitoSOX Red dye-based FACS analysis; type: functional, cell-based
Method in brief: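 Treated A549 cells were stained with a kit dye that distinguishes ROS(−) and ROS(+) populations. Percentages of each population were measured by flow cytometry.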

A549 [3] = test: Down regulation of CDK2 expression in human A549 cells after 24 hrs by Western blot analysis; type: functional, cell-based; method in brief: as §1
A549 [4] = test: Induction of apoptosis in human A549 cells assessed as late apoptotic cells at 3 uM after 24 hrs by Annexin V-APC/7-AAD staining-based FACS analysis (reference value: 0.01%); type: functional
A549 [5] = test: Induction of apoptosis in human A549 cells assessed as increase in cleaved caspase-3 level at 3 to 12 uM after 24 hrs by Western blot analysis; type: functional, cell-based; method in brief: as §1
A549 [6] = test: Induction of apoptosis in human A549 cells assessed as late apoptotic cells at 12 uM after 24 hrs by Annexin V-APC/7-AAD staining-based FACS analysis (reference value: 0.01%); type: functional
A549 [7] = test: Induction of apoptosis in human A549 cells assessed as necrotic cells at 6 uM after 24 hrs by Annexin V-APC/7-AAD staining-based FACS analysis (reference value: 0.032%); type: functional
HUVEC = test: Antiproliferative activity against human HUVEC cells after 48 hrs by MTT assay; type: cell-based
A549 [8] = test: Induction of apoptosis in human A549 cells assessed as early apoptotic cells at 12 uM after 24 hrs by Annexin V-APC/7-AAD staining-based FACS analysis (reference value: 5.82%); type: functional
A549 [9] = test: Up regulation of p21 expression in human A549 cells at 3 to 12 uM after 24 hrs by Western blot analysis; type: functional, cell-based; method in brief: as §1
A549 [10] = test: Induction of apoptosis in human A549 cells assessed as necrotic cells at 12 uM after 24 hrs by Annexin V-APC/7-AAD staining-based FACS analysis (reference value: 0.032%); type: functional
A549 [11] = test: Induction of apoptosis in human A549 cells assessed as increase in cleaved caspase-9 level at 3 to 12 uM after 24 hrs by Western blot analysis; type: functional, cell-based; method in brief: as §1
L02 = test: Antiproliferative activity against human L02 cells after 48 hrs by MTT assay; type: cell-based; conditions: L02, 48 h
A549 [12] = test: Antiproliferative activity against human A549 cells after 48 hrs by MTT assay; type: functional, cell-based; conditions: A549, 48 h
A549 [13] = test: Induction of apoptosis in human A549 cells assessed as increase in Bax/Bcl-2 ratio after 24 hrs by Western blot analysis; type: functional, cell-based; method in brief: as §1
MCF7 = test: Antiproliferative activity against human MCF7 cells after 48 hrs by MTT assay; type: functional, cell-based; conditions: MCF7, 48 h
A549 [14] = test: Induction of apoptosis in human A549 cells assessed as viable cells at 12 uM after 24 hrs by Annexin V-APC/7-AAD staining-based FACS analysis (reference value: 94.1%); type: functional; conditions: A549, 24 h, read-out: Activity
A549 [15] = test: Induction of apoptosis in human A549 cells assessed as early apoptotic cells at 6 uM after 24 hrs by Annexin V-APC/7-AAD staining-based FACS analysis (reference value: 5.82%); type: functional
A549 [16] = test: Effect on cyclin B expression in human A549 cells at 3 to 12 uM after 24 hrs by Western blot analysis; type: functional, cell-based; method in brief: as §1
HepG2 = test: Antiproliferative activity against human HepG2 cells after 48 hrs by MTT assay; type: functional, cell-based; conditions: HepG2, 48 h
A549 [17] = test: Effect on CDK1 expression in human A549 cells at 3 to 12 uM after 24 hrs by Western blot analysis; type: functional, cell-based; method in brief: as §1
A549 [18] = test: Down regulation of cyclin E expression in human A549 cells after 24 hrs by Western blot analysis; type: functional, cell-based; method in brief: as §1
HCT-116 = test: Antiproliferative activity against human HCT116 cells after 48 hrs by MTT assay; type: functional, cell-based; conditions: HCT-116, 48 h
A549 [19] = test: Induction of apoptosis in human A549 cells assessed as necrotic cells at 3 uM after 24 hrs by Annexin V-APC/7-AAD staining-based FACS analysis (reference value: 0.032%); type: functional
A549 [20] = test: Cell cycle arrest in human A549 cells assessed as accumulation at S-phase at 12 uM after 24 hrs by propidium iodide staining-based FACS analysis (reference value: 17.8 %); type: functional
A549 [21] = test: Induction of apoptosis in human A549 cells assessed as viable cells at 3 uM after 24 hrs by Annexin V-APC/7-AAD staining-based FACS analysis (reference value: 94.1%); type: functional; conditions: A549, 24 h, read-out: Activity
A549 [22] = test: Induction of apoptosis in human A549 cells assessed as early apoptotic cells at 3 uM after 24 hrs by Annexin V-APC/7-AAD staining-based FACS analysis (reference value: 5.82%); type: functional
A549 [23] = test: Induction of apoptosis in human A549 cells assessed as viable cells at 6 uM after 24 hrs by Annexin V-APC/7-AAD staining-based FACS analysis (reference value: 94.1%); type: functional; conditions: A549, 24 h, read-out: Activity
A549 [24] = test: Induction of apoptosis in human A549 cells assessed as late apoptotic cells at 6 uM after 24 hrs by Annexin V-APC/7-AAD staining-based FACS analysis (reference value: 0.01%); type: functional
A549 [25] = test: Cell cycle arrest in human A549 cells assessed as accumulation at S-phase at 6 uM after 24 hrs by propidium iodide staining-based FACS analysis (reference value: 17.8 %); type: functional
[26] = Drug uptake in mitochondria of human A549 cells at 2 to 8 uM after 30 mins by MitoTracker Red CMXRos dye-based confocal microscopic analysis; type: ADME, cell-based; conditions: a549, 0.5 h
Method in brief: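 Live A549 cells were grown for 2 days in confocal dishes. They were then incubated with compound and MitoTracker Red CMXRos in culture medium for 30 min, and localization was imaged by laser-scanning confocal microscopy.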

A549 [27] = test: Effect on cyclin D expression in human A549 cells at 3 to 12 uM after 24 hrs by Western blot analysis; type: functional, cell-based; method in brief: as §1
A549 [28] = test: Cell cycle arrest in human A549 cells assessed as accumulation at S-phase at 3 uM after 24 hrs by propidium iodide staining-based FACS analysis (reference value: 17.8 %); type: functional

N#CC1=C(N)Oc2c(N)cc3nc4ccccc4nc3c2C12C(=O)N(Cc1cnnn1-c1cccc(C(F)(F)F)c1)c1ccccc12 (stereo not drawn)
Activity (A549 [1]): Active | Activity (A549 [2]): Dose-dependent effect | Activity (A549 [3]): Dose-dependent effect | Activity (A549 [4]): 0.031% | Activity (A549 [5]): Active | Activity (A549 [6]): 2.32% | Activity (A549 [7]): 0.127% | IC50 (HUVEC): > 50 µM | Activity (A549 [8]): 38.5% | Activity (A549 [9]): Active | Activity (A549 [10]): 3.21% | Activity (A549 [11]): Active | IC50 (L02): 38.1 µM | IC50 (A549 [12]): 5.4 µM | Activity (A549 [13]): Dose-dependent effect | IC50 (MCF7): 31.6 µM | viability at 12 µM (A549 [14]): 55.9% | Activity (A549 [15]): 11.2% | Activity (A549 [16]): inactive | IC50 (HepG2): 15.8 µM | Activity (A549 [17]): inactive | Activity (A549 [18]): Dose-dependent effect | IC50 (HCT-116): 18.9 µM | Activity (A549 [19]): 0.052% | Activity (A549 [20]): 51.1% | viability at 3 µM (A549 [21]): 91% | Activity (A549 [22]): 8.89% | viability at 6 µM (A549 [23]): 88.6% | Activity (A549 [24]): 0.053% | Activity (A549 [25]): 41.7% | Drug uptake [26]: Active | Activity (A549 [27]): inactive | Activity (A549 [28]): 30.5%
